The source made the active and inactive calls. No cut-off for these calls is given here.
Assays:
CHO-K1 [1] = test: Clastogenic activity in CHOK1 cells assessed as lowest drug concentration required to increase number of micronucleated cells after 3 hrs incubation in dark by micronucleus assay; format: functional
Method in brief: (§1)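 CHO-K1 cells (50,000, chamber slides) grown 24 h, then dosed with a concentration range in duplicate, either kept dark or irradiated at once (4.5 J/cm², 1 min, 320–800 nm, 750 W m⁻², samples held at 4 °C). Exposure 3 h at 37 °C, then 5 μg/mL cytochalasin B for 24 h. Methanol fixation, Giemsa staining, 2000 binucleated cells per concentration scored at doses giving under 50% toxicity. χ² test against control. MCC is the lowest concentration giving a significant increase.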

CHO [2] = test: Phototoxicity in transformed CHO cells after 24 hrs of UV irradiation by WST1 assay; format: functional, cell-based; conditions: Cricetulus griseus, light or radiation study
Method in brief: (§2)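 CHO cells (50,000/well, McCoy's 5A with 10% FCS) grown 24 h, then dosed with a concentration range in duplicate (DMSO under 0.5% final). Either kept dark or irradiated at once (4.5 J/cm²: 0.36 UVA plus 4.14 visible, 750 W m⁻²), then 24 h at 37 °C. After PBS washes, 20 min with WST1 and absorbance read at 450 nm. IC50 is the 50% drop versus control.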

CHO [3] = test: Phototoxicity in transformed CHO cells after 24 hrs incubation in dark by WST1 assay; format: functional, cell-based; conditions: Cricetulus griseus, light or radiation study; method in brief: as §2
[4] = Phototoxicity in normal human keratinocytes after 24 hrs incubation in dark by WST1 assay; format: cell-based; conditions: Keratinocyte, light or radiation study
CHO-K1 [5] = test: Clastogenic activity in CHOK1 cells assessed as lowest drug concentration required to increase number of micronucleated cells after 3 hrs of UV irradiation by micronucleus assay; format: functional; method in brief: as §1
[6] = Phototoxicity in normal human keratinocytes after 24 hrs of UV irradiation by WST1 assay; format: cell-based; conditions: Keratinocyte, light or radiation study
[7] = Ratio of IC50 for normal human keratinocytes incubated in dark to IC50 for normal human keratinocytes incubated under UV irradiation; format: cell-based, Keratinocyte; conditions: read-out: Ratio IC50
CHO [8] = test: Ratio of IC50 for transformed CHO cells incubated in dark to IC50 for transformed CHO cells incubated under UV irradiation; format: functional, Cricetulus griseus
CHO-K1 [9] = test: Clastogenic activity in CHOK1 cells assessed as induction of chromosomal mutation and misaggregation at 0.15 uM after 3 hrs of 4.5 J/cm'2 UV irradiation by micronucleus assay in presence of protective antioxidant mannitol treated 2 hrs before compound addition; format: functional, cell-based; conditions: Cricetulus griseus
Method in brief: (§3)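 CHO-K1 cells (50,000, chamber slides, McCoy's 5A with 10% FCS) grown 24 h, then given 2 mM mannitol for 2 h at 37 °C. Then either dark treatment or irradiation at 4.5 J/cm² (UVA-visible 320–800 nm, 750 W m⁻²). Exposure 3 h at 37 °C, then 5 μg/mL cytochalasin B for 24 h. Giemsa staining; binucleated cells scored for micronuclei at 1000×.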

CHO-K1 [10] = test: Clastogenic activity in CHOK1 cells assessed as induction of chromosomal mutation and misaggregation at 15 uM incubated in dark for 3 hrs by micronucleus assay in presence of protective antioxidant mannitol treated 2 hrs before compound addition; format: functional, cell-based; conditions: Cricetulus griseus; method in brief: as §3

Row | Compound | Activity (CHO-K1 [1]; Cricetulus griseus) | IC50 (CHO [2]) | IC50 (CHO [3]) | IC50 [4] | Activity (CHO-K1 [5]; Cricetulus griseus) | IC50 [6] | Activity (CHO-K1 [1]) | Activity (CHO-K1 [5]) | selectivity ratio [7] | Ratio IC50 (CHO [8]) | Activity (CHO-K1 [9]) | Activity (CHO-K1 [10])
1 | O=C(Nc1ccc2cc3ccc(NC(=O)c4ccc([N+](=O)[O-])cc4)cc3nc2c1)c1ccc([N+](=O)[O-])cc1 | inactive | > 50000 nM | 40.2 µM | > 50 µM | inactive | > 50 µM | – | – | – | – | – | –
2 | CCC(=O)Nc1ccc2cc3ccc(NC(=O)CC)cc3nc2c1 | – | 2900 nM | > 50 µM | > 50 µM | – | 2.4 µM | 1.15 µM | 0.03 µM | – | – | – | –
3 | O=C(Nc1ccc2cc3ccc(NC(=O)c4ccc(Cl)c(Cl)c4)cc3nc2c1)c1ccc(Cl)c(Cl)c1 | inactive | > 50000 nM | > 50 µM | > 50 µM | inactive | > 50 µM | – | – | – | – | – | –
4 | O=C(Nc1ccc2cc3ccc(NC(=O)c4ccc(F)cc4)cc3nc2c1)c1ccc(F)cc1 | inactive | > 50000 nM | > 50 µM | > 50 µM | – | > 50 µM | – | 1.81 µM | – | – | – | –
5 | CC(C)(C)C(=O)Nc1ccc2cc3ccc(NC(=O)C(C)(C)C)cc3nc2c1 | inactive | 100 nM | 0.11 µM | 3.28 µM | inactive | 4.69 µM | – | – | – | – | – | –
6 | O=C(Nc1ccc2cc3ccc(NC(=O)c4ccc(Cl)cc4)cc3nc2c1)c1ccc(Cl)cc1 | – | 940 nM | > 50 µM | > 50 µM | – | 5.4 µM | 2.38 µM | 0.12 µM | – | – | – | –
7 | N#Cc1ccc(C(=O)Nc2ccc3cc4ccc(NC(=O)c5ccc(C#N)cc5)cc4nc3c2)cc1 | inactive | 3460 nM | > 50 µM | > 50 µM | – | 33.5 µM | – | 0.06 µM | – | – | – | –
8 | CC(C)(C)OC(=O)Nc1ccc2cc3ccc(NC(=O)OC(C)(C)C)cc3nc2c1 | inactive | 120 nM | 6.1 µM | > 50 µM | inactive | 0.14 µM | – | – | 100 | – | – | –
9 | O=C(Nc1ccc2cc3ccc(NC(=O)c4cccc5ccccc45)cc3nc2c1)c1cccc2ccccc12 | inactive | 320 nM | 42.3 µM | > 50 µM | – | 24.1 µM | – | 0.13 µM | – | 130 | – | –
10 | Cc1ccc(C(=O)Nc2ccc3cc4ccc(NC(=O)c5ccc(C)cc5)cc4nc3c2)cc1 | – | 1340 nM | 43.1 µM | > 50 µM | – | 4.04 µM | 2.11 µM | 0.02 µM | – | – | – | –
11 | O=C(Nc1ccc2cc3ccc(NC(=O)c4ccccc4)cc3nc2c1)c1ccccc1 | inactive | 260 nM | 23.8 µM | > 50 µM | inactive | 0.33 µM | – | – | 100 | 90 | – | –
12 | O=C(Nc1ccc2cc3ccc(NC(=O)c4cc(C(F)(F)F)cc(C(F)(F)F)c4)cc3nc2c1)c1cc(C(F)(F)F)cc(C(F)(F)F)c1 | inactive | > 50000 nM | > 50 µM | > 50 µM | inactive | > 50 µM | – | – | – | – | – | –
13 | CCCC(=O)Nc1ccc2cc3ccc(NC(=O)CCC)cc3nc2c1 | – | 1340 nM | 38.9 µM | > 50 µM | – | 0.57 µM | 1.01 µM | 0.007 µM | 100 | – | Active | Active
14 | COc1ccc(C(=O)Nc2ccc3cc4ccc(NC(=O)c5ccc(OC)cc5)cc4nc3c2)cc1 | inactive | 43400 nM | 45.2 µM | > 50 µM | inactive | > 50 µM | – | – | – | – | – | –
15 | O=C(Nc1ccc2cc3ccc(NC(=O)c4ccco4)cc3nc2c1)c1ccco1 | inactive | 16400 nM | 2.5 µM | 34.1 µM | inactive | 19.3 µM | – | – | – | – | – | –
16 | Nc1ccc2cc3ccc(N)cc3nc2c1 [PROFLAVINE] | – | 520 nM | 1.1 µM | > 50 µM | – | > 50 µM | 0.005 µM | 0.004 µM | – | – | – | –
17 | CC(=O)Nc1ccc2cc3ccc(NC(C)=O)cc3nc2c1 | – | 37200 nM | > 50 µM | > 50 µM | – | 41.2 µM | 11.01 µM | 0.24 µM | – | – | – | –
18 | Nc1ccc(C(=O)Nc2ccc3cc4ccc(NC(=O)c5ccc(N)cc5)cc4nc3c2)cc1 | inactive | > 50000 nM | > 50 µM | > 50 µM | – | > 50 µM | – | 0.13 µM | – | – | – | –
19 | COC(=O)Nc1ccc2cc3ccc(NC(=O)OC)cc3nc2c1 | – | 3800 nM | 15.8 µM | > 50 µM | – | 8.1 µM | 0.47 µM | 0.21 µM | – | – | – | –

Source: ChEMBL document CHEMBL1158390, “Photo-inducible cytotoxic and clastogenic activities of 3,6-di-substituted acridines obtained by acylation of proflavine” (Eur J Med Chem, 2009)
